# Legend:
# A-375 = assay: Tested in vitro against A-375 cell line human melanoma; format: functional, cell-based
# Outline: (§1)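 MTT growth assay: 2 × 10³ cells/well exposed to compound or left untreated for 72 h. MTT then added for 4 h more; formazan dissolved in DMSO and OD read at 540 nm. % inhibition = [1 − OD sample/OD control] × 100. IC₅₀ (μM) is the concentration giving 50% growth inhibition. Single-concentration inhibition measured at 100 μg/mL.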
# HT-1080 = assay: Tested in vitro against HT1080 cell line human fibrosarcoma; format: functional, cell-based; outline: as §1
# [1] = tested on: KATO III stomach cancer cell line; assay: Tested in vitro against KATO-III human stomach adenocarcinoma; format: functional, cell-based; outline: as §1
# KKLS = assay: Tested in vitro against KKLS human stomach adenocarcinoma; format: functional, cell-based; outline: as §1
# L1210 = assay: Tested in vitro inhibitory activity against murine leukemia L1210; format: functional, cell-based; details: Mus musculus; outline: as §1
# MCF7 = assay: Tested in vitro against MCF-7 human breast adenocarcinoma; format: functional, cell-based; outline: as §1
# [2] = Tested in vitro inhibitory activity against human oral epidermoid carcinoma KB cells; format: functional, cell-based; outline: as §1
# MKN-45 = assay: Tested in vitro against MKN-45 human stomach adenocarcinoma; format: functional, cell-based; details: MKN-45, Stomach; outline: as §1
# HOS-TE85 = assay: Tested in vitro against MNNG/HOS cell line human osteosarcoma; format: functional, cell-based; outline: as §1
# Mus musculus [3] = assay: Tested for 60-day survivors after administration at 100 mg/kg orally in M5076 mouse reticulum cell sarcoma; format: functional; details: route oral
# Outline: (§2)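 Female BD2F1 mice were implanted s.c. with 1 × 10^6 M5076 cells and dosed orally on days 1, 4, 7, 10, 13 and 16. Vehicle was saline or 5% DMA in 0.5% CMC. Groups had six mice (three at 400 mg/kg), with nine untreated controls. The number of mice alive at 60 days was counted.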
# Mus musculus [4] = assay: Tested for 60-day survivors after administration at 200 mg/kg orally in M5076 mouse reticulum cell sarcoma; format: functional; details: route oral; outline: as §2
# Mus musculus [5] = assay: Tested for 60-day survivors after administration at 300 mg/kg orally in M5076 mouse reticulum cell sarcoma; format: functional; details: route oral; outline: as §2
# Mus musculus [6] = assay: Tested for 60-day survivors after administration at 400 mg/kg orally in M5076 mouse reticulum cell sarcoma; format: functional; details: route oral; outline: as §2
# Mus musculus [7] = assay: Percent treated was determined after administration at 200 mg/kg orally; format: functional; details: route oral
# Outline: (§3)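 Female BDF₁ mice bearing subcutaneous M5076 (10⁶ cells, axillary). Oral dosing in saline or 5% DMA/0.5% CMC on days 1, 4, 7, 10, 13 and 16. Groups of six (three at 400 mg/kg), nine untreated controls. T/C (%) = median survival day of treated/median survival day of untreated controls × 100; 60-day survivors also recorded.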
# Mus musculus [8] = assay: Percent treated was determined after administration at 300 mg/kg orally; format: functional; details: route oral; outline: as §3
# Mus musculus [9] = assay: Percent treated was determined after administration at 400 mg/kg orally; format: functional; details: route oral; outline: as §3
# Mus musculus [10] = assay: Percent inhibition against M5076 mouse reticulum cell sarcoma after administration at 100 mg/kg orally on day 20; format: functional; details: M5076, 480 h, route oral
# Outline: (§4)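 M5076 cells (10⁶ viable, counted by Trypan blue exclusion) implanted subcutaneously into the axillary region of female BDF₁ mice. Drug given orally on days 1, 4, 7, 10, 13 and 16 after inoculation, in saline or in 5% dimethylacetamide/0.5% carboxymethyl cellulose. Six mice per group (three at 400 mg/kg); untreated controls, nine mice. Tumor volume = 0.5 × length × width²; inhibition (%) = (1 − Vt/Vc) × 100 on day 20.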
# Mus musculus [11] = assay: Percent inhibition against M5076 mouse reticulum cell sarcoma after administration at 300 mg/kg orally on day 20; format: functional; details: M5076, 480 h, route oral; outline: as §4
# Mus musculus [12] = assay: Percent inhibition against M5076 mouse reticulum cell sarcoma after administration at 400 mg/kg orally on day 20; format: functional; details: M5076, 480 h, route oral; outline: as §4
# Mus musculus [13] = assay: Weight change in M5076 mouse reticulum cell sarcoma after administration at 400 mg/kg orally; format: functional; details: route oral
# Outline: (§5)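 Female BDF₁ mice with subcutaneous axillary M5076 (10⁶ cells), oral dosing on days 1, 4, 7, 10, 13 and 16 in saline or 5% DMA/0.5% CMC. Body weight change (g) = mean weight on day 20 minus mean weight on day 1.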
# Mus musculus [14] = assay: Percent treated was determined after administration at 100 mg/kg orally; format: functional; details: route oral; outline: as §3
# Mus musculus [15] = assay: Weight change in M5076 mouse reticulum cell sarcoma after administration at 100 mg/kg orally; format: functional; details: route oral; outline: as §5
# Mus musculus [16] = assay: Weight change in M5076 mouse reticulum cell sarcoma after administration at 200 mg/kg orally; format: functional; details: route oral; outline: as §5
# Mus musculus [17] = assay: Weight change in M5076 mouse reticulum cell sarcoma after administration at 300 mg/kg orally; format: functional; details: route oral; outline: as §5
# OST = assay: Tested in vitro against OST human osteosarcoma; format: functional, cell-based; outline: as §1
# PC-8 = assay: Tested in vitro against PC-8 human lung adenocarcinoma; format: functional, cell-based; outline: as §1
# PC-9 = assay: Tested in vitro against PC-9 human lung adenocarcinoma; format: functional, cell-based; outline: as §1
# PC-13 = assay: Tested in vitro against PC-13 human lung large cell carcinoma; format: functional, cell-based; outline: as §1
# QG-95 = assay: Tested in vitro against QG-95 human squamous cell carcinoma; format: functional, cell-based; outline: as §1
# SW48 = assay: Tested in vitro against SW-48 human colon adenocarcinoma; format: functional, cell-based; outline: as §1
# ST-KM-1 = assay: Tested in vitro against ST-KM human stomach adenocarcinoma; format: functional, cell-based; details: ST-KM-1, Stomach; outline: as §1
# COLO 320 = assay: Tested in vitro against colo-320 human colon adenocarcinoma; format: functional, cell-based; details: COLO 320, Colon; outline: as §1
# Mus musculus [18] = assay: Percent inhibition against M5076 mouse reticulum cell sarcoma after administration at 200 mg/kg orally on day 20; format: functional; details: M5076, 480 h, route oral; outline: as §4
# Mus musculus [19] = assay: Tested for 60-day survivors after administration at 10 mg/kg orally in M5076 mouse reticulum cell sarcoma; format: functional; details: route oral; outline: as §2
# Mus musculus [20] = assay: Tested for 60-day survivors after administration at 20 mg/kg orally in M5076 mouse reticulum cell sarcoma; format: functional; details: route oral; outline: as §2
# Mus musculus [21] = assay: Tested for 60-day survivors after administration at 30 mg/kg orally in M5076 mouse reticulum cell sarcoma; format: functional; details: route oral; outline: as §2
# Mus musculus [22] = assay: Tested for 60-day survivors after administration at 40 mg/kg orally in M5076 mouse reticulum cell sarcoma; format: functional; details: route oral; outline: as §2
# Mus musculus [23] = assay: Tested for 60-day survivors after administration at 50 mg/kg orally in M5076 mouse reticulum cell sarcoma; format: functional; details: route oral; outline: as §2
# Mus musculus [24] = assay: Percent treated was determined after administration at 20 mg/kg orally; format: functional; details: route oral
# Outline: (§6)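 In female BD2F1 mice bearing s.c. M5076 sarcoma (1 × 10^6 cells), drug was given orally on days 1, 4, 7, 10, 13 and 16, with six mice per treated group and nine untreated controls. T/C (%) = median survival day of treated mice / median survival day of untreated controls × 100.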
# Mus musculus [25] = assay: Percent treated was determined after administration at 30 mg/kg orally; format: functional; details: route oral; outline: as §6
# Mus musculus [26] = assay: Percent treated was determined after administration at 40 mg/kg orally; format: functional; details: route oral; outline: as §6
# Mus musculus [27] = assay: Percent treated was determined after administration at 50 mg/kg orally; format: functional; details: route oral; outline: as §6
# Mus musculus [28] = assay: Percent treated was determined after administration at 10 mg/kg orally; format: functional; details: route oral; outline: as §6
# Mus musculus [29] = assay: Percent inhibition against M5076 mouse reticulum cell sarcoma after administration at 10 mg/kg orally on day 20; format: functional; details: M5076, 480 h, route oral
# Outline: (§7)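 Female BD2F1 mice (7-8 weeks, 20-25 g) were given 1 × 10^6 viable M5076 cells s.c. in the axillary region. Drug in saline or 5% DMA/0.5% CMC was given orally on days 1, 4, 7, 10, 13 and 16, with six mice per group and untreated controls. Tumor volume = 0.5 × length × width². Inhibition on day 20 = (1 − Vt/Vc) × 100.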
# Mus musculus [30] = assay: Percent inhibition against M5076 mouse reticulum cell sarcoma after administration at 20 mg/kg orally on day 20; format: functional; details: M5076, 480 h, route oral; outline: as §7
# Mus musculus [31] = assay: Percent inhibition against M5076 mouse reticulum cell sarcoma after administration at 30 mg/kg orally on day 20; format: functional; details: M5076, 480 h, route oral; outline: as §7
# Mus musculus [32] = assay: Percent inhibition against M5076 mouse reticulum cell sarcoma after administration at 40 mg/kg orally on day 20; format: functional; details: M5076, 480 h, route oral; outline: as §7
# Mus musculus [33] = assay: Percent inhibition against M5076 mouse reticulum cell sarcoma after administration at 50 mg/kg orally on day 20; format: functional; details: M5076, 480 h, route oral; outline: as §7
# Mus musculus [34] = assay: Weight change in M5076 mouse reticulum cell sarcoma after administration at 50 mg/kg orally; format: functional; details: route oral
# Outline: (§8)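 Mice were female BD2F1 bearing s.c. M5076 sarcoma (1 × 10^6 cells) and given oral drug on days 1, 4, 7, 10, 13 and 16. Body weight change (g) = average body weight on day 20 minus average on day 1.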
# Mus musculus [35] = assay: Weight change in M5076 mouse reticulum cell sarcoma after administration at 10 mg/kg orally; format: functional; details: route oral; outline: as §8
# Mus musculus [36] = assay: Weight change in M5076 mouse reticulum cell sarcoma after administration at 30 mg/kg orally; format: functional; details: route oral; outline: as §8
# Mus musculus [37] = assay: Weight change in M5076 mouse reticulum cell sarcoma after administration at 40 mg/kg orally; format: functional; details: route oral; outline: as §8
# Mus musculus [38] = assay: Weight change in M5076 mouse reticulum cell sarcoma after administration at 20 mg/kg orally; format: functional; details: route oral; outline: as §8
smiles,measurement,setting,value
Cl.N#C[C@H]1[C@H](O)[C@@H](CO)O[C@H]1n1ccc(N)nc1=O,IC50,A-375,1400 nM
same,IC50,HT-1080,530 nM
same,IC50,[1],55.6 µM
same,IC50,KKLS,350 µM
same,IC50,L1210,530 nM
same,IC50,MCF7,1750 nM
same,IC50,[2],5.2 µM
same,IC50,MKN-45,15.9 µM
same,IC50,HOS-TE85,23.6 µM
same,Survivors,Mus musculus [3],0
same,Survivors,Mus musculus [4],2
same,Survivors,Mus musculus [5],0
same,Survivors,Mus musculus [6],1
same,T/C,Mus musculus [7],136%
same,T/C,Mus musculus [8],120%
same,T/C,Mus musculus [9],133%
same,inhibition in vivo at 100 mg/kg,Mus musculus [10],79%
same,inhibition in vivo at 300 mg/kg,Mus musculus [11],97%
same,inhibition in vivo at 400 mg/kg,Mus musculus [12],99%
same,Weight change,Mus musculus [13],1.1 g
same,T/C,Mus musculus [14],118%
same,Weight change,Mus musculus [15],1.7 g
same,Weight change,Mus musculus [16],2 g
same,Weight change,Mus musculus [17],1 g
same,IC50,OST,22.2 µM
same,IC50,PC-8,15.9 µM
same,IC50,PC-9,15.3 µM
same,IC50,PC-13,86.8 µM
same,IC50,QG-95,138 µM
same,IC50,SW48,> 350 µM
same,IC50,ST-KM-1,9.71 µM
same,IC50,COLO 320,1400 nM
same,inhibition in vivo at 200 mg/kg,Mus musculus [18],93%
O=c1[nH]cc(F)c(=O)[nH]1 [FLUOROURACIL],Survivors,Mus musculus [19],6
same,Survivors,Mus musculus [20],6
same,Survivors,Mus musculus [21],6
same,Survivors,Mus musculus [22],6
same,Survivors,Mus musculus [23],6
same,T/C,Mus musculus [24],85%
same,T/C,Mus musculus [25],86%
same,T/C,Mus musculus [26],79%
same,T/C,Mus musculus [27],79%
same,T/C,Mus musculus [28],94%
same,inhibition in vivo at 10 mg/kg,Mus musculus [29],1%
same,inhibition in vivo at 20 mg/kg,Mus musculus [30],6%
same,inhibition in vivo at 30 mg/kg,Mus musculus [31],9%
same,inhibition in vivo at 40 mg/kg,Mus musculus [32],17%
same,inhibition in vivo at 50 mg/kg,Mus musculus [33],28%
same,Weight change,Mus musculus [34],1.4 g
same,Weight change,Mus musculus [35],2.4 g
same,Weight change,Mus musculus [36],2.4 g
same,Weight change,Mus musculus [37],2.1 g
same,Weight change,Mus musculus [38],2.2 g
